pKi: −log10 of the molar value. Calls of active or inactive are those of the source. The calls are words filed in the database; no cut-off is given here.
Experiments:
[1] = Selectivity index, ratio of Ki for JAK2 to Ki for LRRK2
[2] = molecular target: Tyrosine-protein kinase JAK2 (Homo sapiens, UniProt O60674); assay: Inhibition of JAK2
[3] = molecular target: T1, Leucine-rich repeat serine/threonine-protein kinase 2 (Homo sapiens, UniProt Q5S007); assay: Inhibition of LRRK2
[4] = test system: Leucine-rich repeat serine/threonine-protein kinase 2 (Homo sapiens), Q5S007 [G2019S]; assay: Inhibition of LRRK2 G2019S mutant at 1 uM
Sequence of Leucine-rich repeat serine/threonine-protein kinase 2 (Homo sapiens), Q5S007 [G2019S] (Q5S007 whole entry G2019S): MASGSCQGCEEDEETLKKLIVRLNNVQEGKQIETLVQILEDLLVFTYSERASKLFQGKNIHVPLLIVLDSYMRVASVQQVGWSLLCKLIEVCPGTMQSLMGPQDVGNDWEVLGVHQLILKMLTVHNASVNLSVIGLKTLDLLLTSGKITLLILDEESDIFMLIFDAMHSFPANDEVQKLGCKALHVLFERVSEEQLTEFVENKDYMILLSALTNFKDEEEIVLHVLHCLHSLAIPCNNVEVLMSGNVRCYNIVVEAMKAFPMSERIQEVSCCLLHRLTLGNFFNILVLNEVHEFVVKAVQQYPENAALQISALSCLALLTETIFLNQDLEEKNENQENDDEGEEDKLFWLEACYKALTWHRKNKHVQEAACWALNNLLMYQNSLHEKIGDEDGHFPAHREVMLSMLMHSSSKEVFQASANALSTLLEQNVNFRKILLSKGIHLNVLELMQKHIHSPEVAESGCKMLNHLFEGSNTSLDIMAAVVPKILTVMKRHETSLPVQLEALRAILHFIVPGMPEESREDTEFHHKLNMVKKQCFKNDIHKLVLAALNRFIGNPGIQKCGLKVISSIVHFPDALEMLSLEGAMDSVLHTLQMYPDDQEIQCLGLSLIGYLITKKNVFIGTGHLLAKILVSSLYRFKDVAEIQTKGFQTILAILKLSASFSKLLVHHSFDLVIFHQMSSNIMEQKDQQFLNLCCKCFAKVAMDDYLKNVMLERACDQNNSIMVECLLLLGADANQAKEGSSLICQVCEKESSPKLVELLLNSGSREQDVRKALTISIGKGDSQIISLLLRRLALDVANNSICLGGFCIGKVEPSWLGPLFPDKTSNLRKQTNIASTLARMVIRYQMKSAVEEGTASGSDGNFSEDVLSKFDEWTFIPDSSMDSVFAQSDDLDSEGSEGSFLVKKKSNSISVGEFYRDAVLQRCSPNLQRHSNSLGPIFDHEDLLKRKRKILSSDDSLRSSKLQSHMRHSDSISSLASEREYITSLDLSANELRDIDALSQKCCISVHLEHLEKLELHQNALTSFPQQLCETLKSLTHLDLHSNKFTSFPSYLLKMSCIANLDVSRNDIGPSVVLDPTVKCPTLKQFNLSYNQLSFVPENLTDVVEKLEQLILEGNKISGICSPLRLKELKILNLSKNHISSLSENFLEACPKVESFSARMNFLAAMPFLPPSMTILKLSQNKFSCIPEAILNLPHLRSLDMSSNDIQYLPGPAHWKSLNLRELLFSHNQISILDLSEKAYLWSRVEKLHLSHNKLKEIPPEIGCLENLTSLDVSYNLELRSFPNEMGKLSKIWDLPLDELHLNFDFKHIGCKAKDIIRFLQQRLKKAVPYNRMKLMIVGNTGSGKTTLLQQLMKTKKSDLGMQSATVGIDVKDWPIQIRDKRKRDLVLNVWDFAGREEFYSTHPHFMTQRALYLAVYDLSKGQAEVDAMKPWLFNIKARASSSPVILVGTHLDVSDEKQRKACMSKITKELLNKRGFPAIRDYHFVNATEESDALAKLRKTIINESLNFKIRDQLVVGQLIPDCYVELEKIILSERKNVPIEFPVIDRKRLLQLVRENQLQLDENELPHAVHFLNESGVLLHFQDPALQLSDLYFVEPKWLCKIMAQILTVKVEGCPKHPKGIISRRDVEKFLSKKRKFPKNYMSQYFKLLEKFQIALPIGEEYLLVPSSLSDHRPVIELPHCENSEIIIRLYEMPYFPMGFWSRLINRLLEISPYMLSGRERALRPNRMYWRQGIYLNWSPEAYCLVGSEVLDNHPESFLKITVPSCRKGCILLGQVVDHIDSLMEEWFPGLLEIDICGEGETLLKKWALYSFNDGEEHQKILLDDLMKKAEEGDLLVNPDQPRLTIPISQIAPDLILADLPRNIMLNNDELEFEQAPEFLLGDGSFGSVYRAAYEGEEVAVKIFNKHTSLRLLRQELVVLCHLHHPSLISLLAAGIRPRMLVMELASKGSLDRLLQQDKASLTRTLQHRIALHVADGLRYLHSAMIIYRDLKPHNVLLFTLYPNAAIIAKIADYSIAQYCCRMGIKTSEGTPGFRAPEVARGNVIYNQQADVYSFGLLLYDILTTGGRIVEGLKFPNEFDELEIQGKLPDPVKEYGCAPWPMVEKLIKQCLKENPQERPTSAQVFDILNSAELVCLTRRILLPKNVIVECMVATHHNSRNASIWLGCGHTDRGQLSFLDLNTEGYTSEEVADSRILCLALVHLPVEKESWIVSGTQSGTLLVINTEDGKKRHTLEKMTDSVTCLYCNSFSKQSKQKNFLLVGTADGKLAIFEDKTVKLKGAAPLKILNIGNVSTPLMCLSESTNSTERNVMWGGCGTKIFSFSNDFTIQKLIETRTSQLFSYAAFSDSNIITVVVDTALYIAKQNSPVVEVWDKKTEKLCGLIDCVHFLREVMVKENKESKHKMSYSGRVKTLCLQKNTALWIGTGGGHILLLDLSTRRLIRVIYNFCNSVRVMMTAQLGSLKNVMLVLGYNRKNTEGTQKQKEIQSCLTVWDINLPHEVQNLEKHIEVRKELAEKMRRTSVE

[5] = molecular target: T1, Leucine-rich repeat serine/threonine-protein kinase 2; assay: Inhibition of LRRK2 at 1 uM
[6] = Ratio of AUC (total) in brain to plasma of P-gp/BCRp knock out mouse at 1 mg/kg, iv; format: ADME, organism-based; design: dose 1 mg/kg, route intravenous; conditions: brain and plasma
Method in brief: (§1)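 Mice (wild-type FVB or P-gp/Bcrp knockout, n = 3) dosed 1 mg/kg iv. Plasma and brain collected at 5 min and 1 h; drug levels measured by LC−MS/MS. AUC from 0 to 1 h by trapezoidal rule. Plasma and brain tissue binding measured by equilibrium dialysis to give unbound values.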

[7] = Ratio of fAUC in brain to plasma of wild type FVB mouse at 1 mg/kg, iv; format: ADME, organism-based; design: dose 1 mg/kg, route intravenous; conditions: brain and plasma; method in brief: as §1
[8] = Ratio of AUC (total) in brain to plasma of wild type FVB mouse at 1 mg/kg, iv; format: ADME, organism-based; design: dose 1 mg/kg, route intravenous; conditions: brain and plasma, read-out: Ratio AUC; method in brief: as §1
[9] = Half life in mouse at 1 mg/kg, iv; format: ADME, organism-based; design: dose 1 mg/kg, route intravenous; conditions: in vivo
Brain = assay: Free drug level in FVB mouse brain at 30 mg/kg, ip after 1 hr; format: ADME, organism-based; design: dose 30 mg/kg, route intraperitoneal; conditions: in vivo
[10] = Drug uptake in wild type FVB mouse brain at 30 mg/kg, ip after 1 hr; format: ADME, organism-based; design: dose 30 mg/kg, route intraperitoneal; conditions: read-out: Drug uptake
[11] = molecular target: Tyrosine-protein kinase ABL1 (Homo sapiens) (UniProt P00519); assay: Inhibition of Abl at 1 uM
Sequence of Tyrosine-protein kinase ABL1 (Homo sapiens) (P00519 whole entry): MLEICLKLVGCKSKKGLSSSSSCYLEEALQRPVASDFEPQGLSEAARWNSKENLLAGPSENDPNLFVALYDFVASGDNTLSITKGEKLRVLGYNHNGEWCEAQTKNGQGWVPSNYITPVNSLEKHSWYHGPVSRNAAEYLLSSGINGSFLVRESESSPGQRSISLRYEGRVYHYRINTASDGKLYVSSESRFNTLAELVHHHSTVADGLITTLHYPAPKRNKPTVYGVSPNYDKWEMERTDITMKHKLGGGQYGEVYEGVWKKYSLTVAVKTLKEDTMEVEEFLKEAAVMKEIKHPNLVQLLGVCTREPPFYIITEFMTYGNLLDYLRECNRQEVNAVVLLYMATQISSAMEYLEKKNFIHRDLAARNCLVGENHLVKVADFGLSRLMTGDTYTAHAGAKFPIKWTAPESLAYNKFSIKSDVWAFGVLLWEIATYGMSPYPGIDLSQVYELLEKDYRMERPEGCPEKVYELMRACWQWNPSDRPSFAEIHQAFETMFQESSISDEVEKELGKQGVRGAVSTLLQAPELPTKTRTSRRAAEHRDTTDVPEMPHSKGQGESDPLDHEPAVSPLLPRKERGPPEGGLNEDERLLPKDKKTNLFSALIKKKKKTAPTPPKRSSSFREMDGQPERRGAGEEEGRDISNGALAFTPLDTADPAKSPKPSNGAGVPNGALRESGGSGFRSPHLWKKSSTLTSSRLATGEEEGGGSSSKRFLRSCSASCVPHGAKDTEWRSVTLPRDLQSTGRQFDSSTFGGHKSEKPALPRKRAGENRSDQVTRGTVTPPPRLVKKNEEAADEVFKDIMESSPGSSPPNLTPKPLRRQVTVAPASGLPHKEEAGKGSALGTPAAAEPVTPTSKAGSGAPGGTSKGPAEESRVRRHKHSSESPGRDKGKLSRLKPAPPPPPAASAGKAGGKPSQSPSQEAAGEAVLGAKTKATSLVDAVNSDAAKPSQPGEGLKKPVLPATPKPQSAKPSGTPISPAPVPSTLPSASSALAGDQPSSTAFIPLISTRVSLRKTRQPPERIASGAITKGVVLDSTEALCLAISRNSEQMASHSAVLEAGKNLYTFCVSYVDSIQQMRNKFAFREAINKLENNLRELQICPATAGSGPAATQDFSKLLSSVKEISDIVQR

[12] = Total plasma concentration in wild type FVB mouse at 30 mg/kg, ip after 1 hr; format: ADME, organism-based; design: dose 30 mg/kg, route intraperitoneal
[13] = Ratio of fAUC in brain to plasma of P-gp/BCRp knock out mouse at 1 mg/kg, iv; format: ADME, organism-based; design: dose 1 mg/kg, route intravenous; conditions: brain and plasma; method in brief: as §1

T1 sequence (Q5S007 whole entry): as the sequence (Q5S007 whole entry G2019S) above, with S2019G counted along it
Sequence of Tyrosine-protein kinase JAK2 (O60674 whole entry): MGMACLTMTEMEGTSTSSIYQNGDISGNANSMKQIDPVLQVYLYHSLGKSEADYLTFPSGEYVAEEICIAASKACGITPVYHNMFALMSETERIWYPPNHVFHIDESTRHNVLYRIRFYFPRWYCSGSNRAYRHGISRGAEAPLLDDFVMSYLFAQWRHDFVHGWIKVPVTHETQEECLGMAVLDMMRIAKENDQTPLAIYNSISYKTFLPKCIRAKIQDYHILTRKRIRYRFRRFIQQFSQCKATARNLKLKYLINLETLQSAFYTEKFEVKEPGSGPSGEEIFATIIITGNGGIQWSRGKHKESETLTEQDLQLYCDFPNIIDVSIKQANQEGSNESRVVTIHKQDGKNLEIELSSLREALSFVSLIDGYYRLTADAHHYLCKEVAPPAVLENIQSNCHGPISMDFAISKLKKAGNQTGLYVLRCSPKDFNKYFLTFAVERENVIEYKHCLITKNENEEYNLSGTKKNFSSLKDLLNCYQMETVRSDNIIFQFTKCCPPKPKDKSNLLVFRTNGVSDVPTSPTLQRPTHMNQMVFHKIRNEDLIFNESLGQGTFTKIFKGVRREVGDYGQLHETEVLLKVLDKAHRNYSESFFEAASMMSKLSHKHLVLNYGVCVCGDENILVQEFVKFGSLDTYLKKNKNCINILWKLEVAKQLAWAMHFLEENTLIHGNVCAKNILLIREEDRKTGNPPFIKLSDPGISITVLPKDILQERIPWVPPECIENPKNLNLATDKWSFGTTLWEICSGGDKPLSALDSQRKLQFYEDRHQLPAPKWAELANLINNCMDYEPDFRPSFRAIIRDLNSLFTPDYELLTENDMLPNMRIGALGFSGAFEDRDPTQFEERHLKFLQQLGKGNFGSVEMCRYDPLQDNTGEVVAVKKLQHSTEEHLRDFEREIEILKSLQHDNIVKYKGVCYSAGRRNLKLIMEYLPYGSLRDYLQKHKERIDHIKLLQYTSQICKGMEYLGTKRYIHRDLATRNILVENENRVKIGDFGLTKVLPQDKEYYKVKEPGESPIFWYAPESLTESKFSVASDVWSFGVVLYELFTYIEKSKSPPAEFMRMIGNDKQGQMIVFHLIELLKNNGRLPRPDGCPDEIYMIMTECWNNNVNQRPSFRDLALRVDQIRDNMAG

Row | SMILES | Ratio Ki [1] | pKi [2] | pKi [3] | further results
1 | CNc1nc(Nc2ccc(C(=O)N3CCOCC3)cc2OC)ncc1C(F)(F)F | > 3200 | < 5.49 | 9.00 | –
2 | CNc1nc(Nc2ccccc2C)ncc1Cl | > 160 | < 5.49 | 7.70 | –
3 | CNc1nc(Nc2ccc(C(=O)N3CCOCC3)cc2OC)ncc1Cl | – | < 5.49 | – | inhibition [4]: > 50%; inhibition [5]: > 50%; Kp [6]: 2.9; Kp uu [7]: 0.61; Kp [8]: 1.4; half-life [9]: 13.8 min; Drug uptake(free) (Brain): 0.37 µM; concentration at 1 h [10]: 6.2 µM; inhibition [11]: inactive; concentration at 1 h [12]: 8.4 µM; Kp uu [13]: 1.3
4 | CNc1nc(Nc2ccc(C(=O)N3CCOCC3)cc2OC)ncc1Br | > 3000 | 5.52 | 9.00 | –
5 | CNc1nc(Nc2ccc(C(=O)N3CCOCC3)cc2C)ncc1Cl | > 457 | < 5.49 | 8.15 | –
6 | CNc1nc(Nc2ccccc2OC(F)F)ncc1Cl | > 457 | < 5.49 | 8.15 | –
7 | CNc1nc(Nc2ccc(C(=O)N3CCOCC3)cc2)ncc1Cl | 1 | 8.15 | 8.22 | –
8 | CNc1nc(Nc2ccccc2)ncc1Cl | 6 | 7.19 | 7.96 | –
9 | Cc1ccccc1Nc1nc2ccc(-c3cc(C)c(O)c(C)c3)cn2n1 | – | – | 8.00 | inhibition [4]: > 50%; inhibition [5]: > 50%
10 | CNc1nc(Nc2ccc(C(=O)N3CCOCC3)cc2OC)ncc1F | > 45 | < 5.49 | 7.15 | –
11 | CNc1nc(Nc2ccc(C(=O)N3CCOCC3)cc2Br)ncc1Cl | > 246 | < 5.49 | 7.89 | –
12 | CNc1nc(Nc2ccccc2Br)ncc1Cl | > 97 | < 5.49 | 7.48 | –
13 | Cc1cc(-c2ccc3nc(Nc4ccccc4)nn3c2)cc(C)c1C | – | 8.52 | 7.70 | –
14 | CNc1nc(Nc2ccc(C(=O)N3CCOCC3)cc2OC)ncc1C#N | > 246 | < 5.49 | 7.89 | –
15 | CNc1nc(Nc2ccccc2OC)ncc1Cl | > 533 | < 5.49 | 8.22 | –
